Calls of active or inactive are those of the source. The rule behind the calls is not given here. Peptide text beside a SMILES is read from it. * marks the point of attachment. X1 = CCC(=C(c1ccc(OCCN2CCCCCC2)cc1)c1ccc(OCCN2CCCCCC2)cc1)c1cccc(C(=O)*)c1

The target of assay [1] is T1, Proteasome Macropain subunit MB1 (Homo sapiens, UniProt P28074).
T1 sequence (P28074 whole entry): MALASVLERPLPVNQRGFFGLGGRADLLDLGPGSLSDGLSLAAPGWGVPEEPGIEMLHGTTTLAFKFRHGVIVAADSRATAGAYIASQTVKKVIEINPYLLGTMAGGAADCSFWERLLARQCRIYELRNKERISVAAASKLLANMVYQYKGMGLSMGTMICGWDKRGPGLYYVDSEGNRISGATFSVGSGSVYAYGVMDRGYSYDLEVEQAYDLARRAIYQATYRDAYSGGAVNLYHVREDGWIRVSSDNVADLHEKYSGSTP
Briefly: Inhibition of chymotrypsin-like activity of human 26S proteasome using Suc-LLVY-MCA as substrate measured for 1 hr by fluorescence assay. The method, boiled down: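 Purified 26S proteasome with 50 µM fluorogenic substrate in 50 mM HEPES pH 7.5, 40 mM KCl, 5 mM MgCl₂, BSA, 0.5 mM ATP, 1 mM DTT. Inhibitor range 0.1–40 µM. AMC fluorescence monitored 1 h at 37 °C. IC₅₀ from inhibition curves; n = 3.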

The target in assay [2] is T1, Proteasome Macropain subunit MB1. The assay can be described thus: Inhibition of chymotrypsin-like activity of human 20S proteasome using Suc-LLVY-MCA as substrate measured for 1 hr by fluorescence assay. The method, boiled down: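 Purified human 20S proteasome with 50 µM fluorogenic substrate in 25 mM HEPES pH 8.0, 0.5 mM EDTA, 0.03% SDS. Inhibitor range 0.1–10 µM, with the table footnote giving 0.5–8 µM. IC₅₀ from inhibition curves; n = 3.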

For assay [3] the target is unchanged. The assay can be described thus: Inhibition of chymotrypsin-like activity of 26S proteasome in human KMS11 cells using […] as substrate after 24 to 48 hrs by luminescence-based assay. The format is cell-based. An outline of the steps:
(§1)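 Intracellular proteasome assay. Cells seeded in triplicate at 5 × 10³ cells/well and incubated 24 or 48 h with 0.1–10 µM inhibitor, 0.5% final DMSO. Proteasome-Glo reagent with aminoluciferin-linked peptide substrates lyses the cells; luminescence read after 15 min. IC₅₀ taken from inhibition curves.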

Assay [4] has as its system RPMI-8226. Briefly: Cytotoxicity against human RPMI8226 cells after 24 to 48 hrs by CellTiter-Glo assay. The format is functional. An outline of the steps:
(§2)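 RPMI8226 or KMS-11 cells seeded in triplicate wells at 5 × 10² cells/well and exposed to 0.1–10 µM compound (DMSO) for 24 or 48 h. Survival read as cellular ATP level; Cyt₅₀ derived from concentration–survival curves.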
On the technique in general: Cellular ATP, detected with luciferase, serves as a proxy for viable cell number.

In assay [5] the target is T1, Proteasome Macropain subunit MB1. The assay can be described thus: Inhibition of chymotrypsin-like activity of 26S proteasome in human RPMI8226 cells using […] as substrate after 24 to 48 hrs by luminescence-based assay. The assay is classed as cell-based. An outline of the steps: as §1
Assay [6] relates to KMS-11. The assay can be described thus: Cytotoxicity against human KMS11 cells after 24 to 48 hrs by CellTiter-Glo assay. The format is functional. An outline of the steps: as §2
Assay [7] has as its system RPMI-8226. The assay can be described thus: Cytotoxicity against human RPMI8226 cells assessed as reduction in cell viability at 10 uM after 2 to 48 hrs by CellTiter-Glo assay. The assay is classed as functional, cell-based. The method, boiled down: (§3)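 Cells cultured with each compound at 10 µM, with viability followed over time by ATP assay. Mock-treated cells define 100%; values are means of three independent experiments.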

Assay [8] deals with KMS-11. Briefly: Cytotoxicity against human KMS11 cells at 10 uM by CellTiter-Glo assay. The assay is classed as functional, cell-based. To be noted: TDE = time-dependent effect. The method, boiled down:
as §3

The target of assay [9] is T1, Proteasome Macropain subunit MB1. Briefly: Inhibition of chymotrypsin-like activity of human 26S proteasome using Z-LLE-MCA as substrate measured for 1 hr in presence of ATPgammaS by fluorescence assay.

What is called IC50 is the concentration needed to halve the response being measured. On to `N=C(N)NCCC[C@H](NC(=O)[C@H](CCCNC(=N)N)NC(=O)[C@H](CCCNC(=N)N)NC(=O)[C@H](CCCNC(=N)N)NC(=O)[C@H](CCCNC(=N)N)NC(=O)[C@H](CCCNC(=N)N)NC(=O)[C@H](CCCNC(=N)N)NC(=O)[C@H](CCCNC(=N)N)NC(=O)CN)C(N)=O`, for which the IC50 in [1] is over 40 µM; in assay [2] it was over 8 µM.
As a reminder, the CC50 is the concentration at which the toxic effect on the cells reaches its halfway point. As for `CCC(=C(c1ccc(OCCN2CCCCCC2)cc1)c1ccc(OCCN2CCCCCC2)cc1)c1cccc(C(=O)NCC(=O)N[C@@H](CCCNC(=N)N)C(=O)N[C@@H](CCCNC(=N)N)C(=O)N[C@@H](CCCNC(=N)N)C(=O)N[C@@H](CCCNC(=N)N)C(=O)N[C@@H](CCCNC(=N)N)C(=O)N[C@@H](CCCNC(=N)N)C(=O)N[C@@H](CCCNC(=N)N)C(=O)N[C@@H](CCCNC(=N)N)C(N)=O)c1`, the IC50 in assay [3] is 6.3 µM; in assay [5], 5.7 µM; in assay [1] it was 5.5 µM; in assay [9] it was 2.4 µM; in assay [2], over 50 µM. For the same compound, the half-maximal cytotoxic concentration (CC50) came to 4.3 µM with RPMI-8226 [4] and 7.2 µM with KMS-11 [6]. Moreover, the outcome in the assay with RPMI-8226 [7] was Active. Besides, in the assay on KMS-11 [8], the Activity result is “Tde”.
On to `CCC(=C(c1ccc(OCCN2CCCCCC2)cc1)c1ccc(OCCN2CCCCCC2)cc1)c1cccc(C(=O)NCC(=O)N[C@@H](CC(C)C)C(=O)N[C@@H](CC(C)C)C(=O)N[C@H](C(=O)N[C@@H](Cc2ccc(O)cc2)C(=O)NCC(=O)NCC(N)=O)C(C)C)c1` (X1-GLLVYGG-NH2), for which the IC50 was found to be 9.1 µM in [1] and 0.89 µM in assay [2].
For `CCC(=C(c1ccc(OCCN2CCCCCC2)cc1)c1ccc(OCCN2CCCCCC2)cc1)c1cccc(CNC(=O)CN[C@@H](CCCNC(=N)N)C(=O)N[C@@H](CCCNC(=N)N)C(=O)N[C@@H](CCCNC(=N)N)C(=O)N[C@@H](CCCNC(=N)N)C(=O)NC(C)=O)c1` the same measures were over 40 µM and over 8 µM.
For `CCC(=C(c1ccc(OCCN2CCCCCC2)cc1)c1ccc(OCCN2CCCCCC2)cc1)c1cccc(C(=O)NCC(=O)N[C@@H](CCCNC(=N)N)C(=O)N[C@@H](CCCNC(=N)N)C(=O)N[C@@H](CCCNC(=N)N)C(=O)N[C@@H](CCCNC(=N)N)C(N)=O)c1` (X1-GRRRR-NH2) the same measures were over 40 µM and over 8 µM.
With `CCC(=C(c1ccc(OCCN2CCCCCC2)cc1)c1ccc(OCCN2CCCCCC2)cc1)c1cccc(C(=O)NCC(=O)N[C@@H](CC(C)C)C(=O)N[C@@H](CC(C)C)C(=O)N[C@H](C(=O)N[C@@H](Cc2ccc(O)cc2)C(N)=O)C(C)C)c1` (X1-GLLVY-NH2), the IC50 was 26 µM in assay [1] and 0.89 µM in [2].
For `CCC(=C(c1ccc(OCCN2CCCCCC2)cc1)c1ccc(OCCN2CCCCCC2)cc1)c1cccc(CNC(=O)CN[C@@H](CCCNC(=N)N)C(=O)N[C@@H](CCCNC(=N)N)C(=O)N[C@@H](CCCNC(=N)N)C(=O)N[C@@H](CCCNC(=N)N)C(=O)N[C@@H](CCCNC(=N)N)C(=O)N[C@@H](CCCNC(=N)N)C(=O)NC(C)=O)c1` the same measures were over 40 µM and over 8 µM.
`CCC(=C(c1ccc(OCCN2CCCCCC2)cc1)c1ccc(OCCN2CCCCCC2)cc1)c1cccc(C(=O)NCC(=O)N[C@@H](CCCNC(=N)N)C(=O)N[C@@H](CCCNC(=N)N)C(=O)N[C@@H](CCCNC(=N)N)C(=O)N[C@@H](CCCNC(=N)N)C(=O)N[C@@H](CCCNC(=N)N)C(=O)N[C@@H](CCCNC(=N)N)C(=O)N[C@@H](CCCNC(=N)N)C(=O)N[C@@H](CCCNC(=N)N)C(=O)NC(C)=O)c1`: the IC50 in assay [3] was 2.1 µM; in [5], 2.1 µM; in assay [1] it was 9.4 µM; in [9], 6 µM; in assay [2], over 40 µM. Also, the results for the cytotoxic concentration (CC50) in the assay on RPMI-8226 [4] and in the assay on KMS-11 [6] were 2.7 µM and 4.5 µM, respectively. In addition, the result in the assay on RPMI-8226 [7] was Active. Further, the Activity entry in the assay with KMS-11 [8] is “Tde”.
Regarding Ac-RRRRRRRRG-OH, the 50% inhibitory concentration (IC50) was over 40 µM in [1] and over 8 µM in assay [2].
In turn, `CCC(=C(c1ccc(OCCN2CCCCCC2)cc1)c1ccc(OCCN2CCCCCC2)cc1)c1ccccc1` displayed a CC50 with RPMI-8226 [4] of 3.6 µM. For the same compound, the half-inhibitory concentration (IC50) is 11 µM in assay [5], over 100 µM in assay [1] and 1.02 µM in [2]. In addition, in the assay on RPMI-8226 [7], the result was Active. Also, in the assay with KMS-11 [8], the Activity result is “Tde”.
As to `CCC(=C(c1ccc(OCCN2CCCCCC2)cc1)c1ccc(OCCN2CCCCCC2)cc1)c1cccc(C(=O)NCC(=O)N[C@@H](CCCNC(=N)N)C(=O)N[C@@H](CCCNC(=N)N)C(=O)N[C@@H](CCCNC(=N)N)C(=O)N[C@@H](CCCNC(=N)N)C(=O)N[C@@H](CCCNC(=N)N)C(=O)N[C@@H](CCCNC(=N)N)C(N)=O)c1`, the IC50 in [1] was over 40 µM; in assay [2], over 8 µM.
For `CC[C@]1(O)C[C@@H]2CN(CCc3c([nH]c4ccccc34)[C@@](C(=O)OC)(c3cc4c(cc3OC)N(C)[C@H]3[C@@](O)(C(=O)OC)[C@H](OC(C)=O)[C@]5(CC)C=CCN6CC[C@]43[C@@H]65)C2)C1` [VINBLASTINE] the same measures were over 40 µM and 4.58 µM.
For `CCC(=C(c1ccc(OCCN2CCCCCC2)cc1)c1ccc(OCCN2CCCCCC2)cc1)c1cccc(C(=O)NCC(=O)N[C@@H](CC(C)C)C(=O)N[C@@H](CC(C)C)C(=O)N[C@@H](CC(C)C)C(=O)NCC(=O)NCC(=O)NCC(=O)NCC(N)=O)c1` (X1-GLLLGGGG-NH2) the same measures were 5 µM and 1.1 µM.
Regarding `CCC(=C(c1ccc(OCCN2CCCCCC2)cc1)c1ccc(OCCN2CCCCCC2)cc1)c1cccc(C(=O)NCC(=O)N[C@@H](CC(C)C)C(=O)N[C@@H](CC(C)C)C(=O)N[C@@H](CCC(=O)O)C(N)=O)c1`, the results for the IC50 in assay [1] and in assay [2] were 24 µM and 6.1 µM, respectively.
On to `CCC(=C(c1ccc(OCCN2CCCCCC2)cc1)c1ccc(OCCN2CCCCCC2)cc1)c1cccc(CNC(=O)CN[C@@H](CC(C)C)C(=O)N[C@@H](CC(C)C)C(=O)N[C@H](C(=O)N[C@@H](Cc2ccc(O)cc2)C(=O)NC(C)=O)C(C)C)c1`, for which the results for the IC50 in assay [1] and in [2] were over 40 µM and 0.37 µM, respectively.

For the origin of these results see ChEMBL document CHEMBL4196013, “Ridaifen-F conjugated with cell-penetrating peptides inhibits intracellular proteasome activities and induces drug-resistant cell death” (Eur J Med Chem, 2018).
